From ChEMBL document CHEMBL4130527, “New Scaffold for Angiogenesis Inhibitors Discovered by Targeted Chemical Transformations of Wondonin Natural Products” (ACS Med Chem Lett, 2017)
Active and inactive are the calls of the source. The calls are words filed in the database; no cut-off is given here.

Columns and labels:
[1] = tested on: HUVEC; test: Antiangiogenic activity in HUVEC assessed as inhibition of VEGF-induced capillary tube formation after 8 hrs by matrigel based inverted microscopic analysis; format: functional, cell-based; settings: Homo sapiens
Method in brief: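 HUVECs treated with compound with or without VEGF (50 ng/mL) for 8 h. Intact tubes counted under a microscope, and IC50 calculated against control. Value is the mean IC50 from triplicate experiments.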

[2] = tested on: HUVEC; test: Growth inhibition of HUVEC after 24 hrs in presence of VEGF by MTT assay; format: cell-based; settings: Homo sapiens
Method in brief: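 HUVECs exposed to compound in the presence of VEGF (50 ng/mL) for 24 h, with growth read by MTT assay. Value is the mean IC50 from triplicate experiments.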

[3] = tested on: HUVEC; test: Antimigratory activity in HUVEC after 24 hrs by inverted phase contrast light microscopic analysis; format: functional, cell-based; settings: Homo sapiens
Method in brief: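 Migrated HUVECs counted and compared with VEGF-treated control groups. Statistics by ANOVA with Tukey's test, n = 3.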

[4] = biological target: Vascular endothelial growth factor receptor 2 (Homo sapiens) (UniProt P35968); test: Inhibition of VEGFR2 in HUVEC assessed as decrease in VEGF-induced PI3K phosphorylation at Tyr458 residues pretreated for 30 mins followed by VEGF stimulation for 20 mins by Western blot analysis; format: cell-based
Method in brief: (§1)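 HUVECs pretreated with various compound concentrations for 30 min, then stimulated with VEGF (50 ng/mL) for 20 min. Phosphoproteins detected by immunoblot, with β-actin as loading control.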

[5] = biological target: Vascular endothelial growth factor receptor 2 (Homo sapiens) (UniProt P35968); test: Inhibition of VEGFR2 in HUVEC assessed as decrease in VEGF-induced AKT phosphorylation at Thr308 residues pretreated for 30 mins followed by VEGF stimulation for 20 mins by Western blot analysis; format: cell-based; method in brief: as §1
[6] = biological target: Vascular endothelial growth factor receptor 2 (Homo sapiens) (UniProt P35968); test: Inhibition of VEGFR2 in HUVEC assessed as decrease in VEGF-induced eNOS phosphorylation at Ser1177 residues pretreated for 30 mins followed by VEGF stimulation for 20 mins by Western blot analysis; format: cell-based; method in brief: as §1
[7] = biological target: Vascular endothelial growth factor receptor 2 (Homo sapiens) (UniProt P35968); test: Inhibition of VEGF-induced VEGFR2 phosphorylation at Tyr1175 residues in HUVEC pretreated for 30 mins followed by VEGF stimulation for 20 mins by Western blot analysis; format: cell-based; method in brief: as §1
[8] = biological target: Vascular endothelial growth factor receptor 2 (Homo sapiens) (UniProt P35968); test: Inhibition of VEGFR2 in HUVEC assessed as decrease in VEGF-induced SRC phosphorylation pretreated for 30 mins followed by VEGF stimulation for 20 mins by Western blot analysis; format: cell-based; method in brief: as §1
[9] = biological target: Vascular endothelial growth factor receptor 2 (Homo sapiens) (UniProt P35968); test: Inhibition of VEGFR2 in HUVEC assessed as decrease in VEGF-induced AKT phosphorylation at […] residues pretreated for 30 mins followed by VEGF stimulation for 20 mins by Western blot analysis; format: cell-based; method in brief: as §1
[10] = biological target: Vascular endothelial growth factor receptor 2 (Homo sapiens) (UniProt P35968); test: Inhibition of VEGFR2 in HUVEC assessed as decrease in VEGF-induced FAK phosphorylation at Tyr397 residues pretreated for 30 mins followed by VEGF stimulation for 20 mins by Western blot analysis; format: cell-based; method in brief: as §1
[11] = tested on: HUVEC; test: Inhibition of integrin in HUVEC assessed as decrease in VEGF-induced SRC/FAK phosphorylation pretreated for 30 mins followed by VEGF stimulation for 20 mins by Western blot analysis; format: cell-based; settings: Homo sapiens; method in brief: as §1
[12] = biological target: Casein kinase I isoform alpha (Homo sapiens) (UniProt P48729); test: Inhibition of human wild type partial length CSNK1A1 (M1 to L301 residues) expressed in mammalian expression system at 10 uM by Kinomescan method relative to control
Method in brief: (§2)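 Compound tested at 10 μM in a KINOMEscan binding panel of 30 kinases. Activity taken from binding between each kinase and its corresponding ligand.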

[13] = biological target: T1, Protein kinase C iota type (Homo sapiens) (UniProt P41743); test: Inhibition of human wild type partial length PRKCI (H215 to V587 residues) expressed in mammalian expression system at 10 uM by Kinomescan method relative to control; method in brief: as §2
T1 sequence (whole entry): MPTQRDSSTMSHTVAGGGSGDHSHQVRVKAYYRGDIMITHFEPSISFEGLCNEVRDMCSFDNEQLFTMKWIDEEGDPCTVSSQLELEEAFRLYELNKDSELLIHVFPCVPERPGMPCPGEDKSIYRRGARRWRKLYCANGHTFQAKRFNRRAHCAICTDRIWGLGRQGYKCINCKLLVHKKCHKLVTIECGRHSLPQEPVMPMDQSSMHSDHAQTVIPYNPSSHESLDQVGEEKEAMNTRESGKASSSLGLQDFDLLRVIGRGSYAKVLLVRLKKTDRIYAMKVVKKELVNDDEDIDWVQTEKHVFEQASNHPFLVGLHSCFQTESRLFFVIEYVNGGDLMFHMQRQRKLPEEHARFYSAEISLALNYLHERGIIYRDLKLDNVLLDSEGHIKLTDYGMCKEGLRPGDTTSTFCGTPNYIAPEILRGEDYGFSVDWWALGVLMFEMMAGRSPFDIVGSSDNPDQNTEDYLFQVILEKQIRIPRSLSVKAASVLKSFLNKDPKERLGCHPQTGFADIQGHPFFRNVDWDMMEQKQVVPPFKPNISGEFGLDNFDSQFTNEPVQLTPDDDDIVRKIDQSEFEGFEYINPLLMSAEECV

[14] = biological target: Dual specificity mitogen-activated protein kinase kinase 1 (Homo sapiens) (UniProt Q02750); test: Inhibition of human wild type partial length MEK1 (M1 to V393 residues) expressed in mammalian expression system at 10 uM by Kinomescan method relative to control; method in brief: as §2
[15] = species on record: Danio rerio; test: Antiangiogenic activity in transgenic zebrafish flk:EGFP embryo model of DR-mimic hyaloid vessels in larval eye lenses assessed as inhibition of high glucose induced increase in hyaloid vessel diameter pretreated with glucose 3 days post fertilization for 3 days followed by compound addition measured 6 days post fertilization by fluorescence microscopy; format: functional, organism-based
Method in brief: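 Transgenic flk:EGFP zebrafish embryos at 3 dpf exposed to 130 mM glucose for 3 days to induce DR-mimic hyaloid vessels, with compound at varying concentrations. Hyaloid vessel diameter measured near the optic disc in isolated eye lenses; primary branch number compared with high-glucose controls. ANOVA with Tukey's test, n = 3.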

[16] = species on record: Danio rerio; test: Toxicity in transgenic zebrafish flk:EGFP embryo model of DR-mimic hyaloid vessels in larval eye lenses measured 6 days post fertilization; format: organism-based; settings: in vivo, 144 h
[17] = Apparent permeability from apical to basolateral side in MDCK cells at 10 uM by LC-MS/MS analysis; format: ADME, cell-based, Canis lupus familiaris; settings: dog
Method in brief: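 Apparent permeability coefficient (Papp, A-B) measured across MDCK cell monolayers.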

[18] = Stability in human plasma assessed as parent compound remaining at 10 uM after 30 mins by LC-MS/MS analysis; format: ADME, cell-free; settings: read-out: Stability
Method in brief: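 Parent compound remaining after 30 min incubation in human plasma.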

[19] = Metabolic stability in human liver microsomes assessed as parent compound remaining at 1 uM preincubated for 5 mins followed by NADPH addition measured after 30 mins by LC-MS/MS analysis; format: ADME, microsome; settings: read-out: Stability
Method in brief: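 Parent compound remaining after 30 min incubation with human liver microsomes.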

Sequence of Vascular endothelial growth factor receptor 2 (Homo sapiens) (P35968 whole entry): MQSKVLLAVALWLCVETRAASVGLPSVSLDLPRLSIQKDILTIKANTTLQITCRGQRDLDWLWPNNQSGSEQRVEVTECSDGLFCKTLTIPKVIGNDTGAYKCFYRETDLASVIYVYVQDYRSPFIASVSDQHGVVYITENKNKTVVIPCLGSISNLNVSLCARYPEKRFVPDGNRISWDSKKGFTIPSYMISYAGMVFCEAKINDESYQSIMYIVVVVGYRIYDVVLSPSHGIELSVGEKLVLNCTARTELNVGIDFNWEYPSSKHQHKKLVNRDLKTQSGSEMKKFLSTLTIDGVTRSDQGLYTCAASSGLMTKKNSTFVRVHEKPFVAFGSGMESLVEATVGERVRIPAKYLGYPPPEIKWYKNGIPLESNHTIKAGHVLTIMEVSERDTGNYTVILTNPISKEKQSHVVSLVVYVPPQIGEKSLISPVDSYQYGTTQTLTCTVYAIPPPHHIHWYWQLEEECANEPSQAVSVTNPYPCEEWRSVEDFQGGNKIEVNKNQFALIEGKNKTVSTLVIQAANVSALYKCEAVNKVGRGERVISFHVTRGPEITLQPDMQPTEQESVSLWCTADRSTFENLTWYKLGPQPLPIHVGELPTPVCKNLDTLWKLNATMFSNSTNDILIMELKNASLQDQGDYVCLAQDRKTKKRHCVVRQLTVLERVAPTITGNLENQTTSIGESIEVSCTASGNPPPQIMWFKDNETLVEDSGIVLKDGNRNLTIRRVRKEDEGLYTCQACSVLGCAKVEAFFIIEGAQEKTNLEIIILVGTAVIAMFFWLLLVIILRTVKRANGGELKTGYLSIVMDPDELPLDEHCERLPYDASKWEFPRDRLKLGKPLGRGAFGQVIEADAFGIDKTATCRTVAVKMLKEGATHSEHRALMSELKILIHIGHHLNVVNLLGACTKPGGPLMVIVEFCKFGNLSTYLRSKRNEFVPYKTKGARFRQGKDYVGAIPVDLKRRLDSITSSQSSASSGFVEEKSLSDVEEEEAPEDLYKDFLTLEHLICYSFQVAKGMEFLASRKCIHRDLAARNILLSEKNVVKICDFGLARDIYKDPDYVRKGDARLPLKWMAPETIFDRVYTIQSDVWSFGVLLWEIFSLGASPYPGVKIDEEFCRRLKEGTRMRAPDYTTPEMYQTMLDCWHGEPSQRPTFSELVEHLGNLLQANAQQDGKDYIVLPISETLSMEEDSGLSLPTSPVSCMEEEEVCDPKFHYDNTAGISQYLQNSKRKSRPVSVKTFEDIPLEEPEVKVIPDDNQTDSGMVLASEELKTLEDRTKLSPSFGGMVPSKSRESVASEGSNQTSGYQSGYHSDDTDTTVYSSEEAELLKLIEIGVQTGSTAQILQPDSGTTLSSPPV
Sequence of Casein kinase I isoform alpha (Homo sapiens) (P48729 2-337 limits assumed): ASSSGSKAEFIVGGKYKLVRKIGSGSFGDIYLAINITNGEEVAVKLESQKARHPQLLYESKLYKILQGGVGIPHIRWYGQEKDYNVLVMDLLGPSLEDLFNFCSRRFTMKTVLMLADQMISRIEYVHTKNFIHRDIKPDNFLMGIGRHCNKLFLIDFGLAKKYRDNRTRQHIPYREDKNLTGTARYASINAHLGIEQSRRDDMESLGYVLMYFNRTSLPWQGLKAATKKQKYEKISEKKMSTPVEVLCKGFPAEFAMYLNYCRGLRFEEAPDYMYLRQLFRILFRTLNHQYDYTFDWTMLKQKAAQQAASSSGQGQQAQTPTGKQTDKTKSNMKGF
Sequence of Dual specificity mitogen-activated protein kinase kinase 1 (Homo sapiens) (Q02750 whole entry, the tested form may be a part): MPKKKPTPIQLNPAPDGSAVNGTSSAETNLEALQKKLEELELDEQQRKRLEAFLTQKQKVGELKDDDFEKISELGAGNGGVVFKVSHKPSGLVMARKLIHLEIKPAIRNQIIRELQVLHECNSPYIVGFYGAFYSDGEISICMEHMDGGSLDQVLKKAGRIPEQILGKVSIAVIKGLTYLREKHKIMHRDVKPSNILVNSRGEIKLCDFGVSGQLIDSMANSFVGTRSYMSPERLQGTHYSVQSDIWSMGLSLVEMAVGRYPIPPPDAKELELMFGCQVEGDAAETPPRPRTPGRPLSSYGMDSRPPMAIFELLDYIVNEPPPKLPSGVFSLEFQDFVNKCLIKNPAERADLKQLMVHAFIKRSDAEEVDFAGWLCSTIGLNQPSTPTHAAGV

| SMILES | IC50 [1] [µM] | IC50 [2] [µM] | further results |
| --- | --- | --- | --- |
| CCN(CC)CCNC(=O)c1c(C)[nH]c(/C=C2\C(=O)Nc3ccc(F)cc32)c1C [SUNITINIB] | 0.546 | 9.92 |  |
| CCc1ccc2nc(C(c3ccc(O)c(O)c3)n3cc(CCN(C)C)nn3)oc2c1 (configuration not stated) | > 20 | > 100 |  |
| CCCNCCc1cn(C(c2ccc(OC)c(OC)c2)c2nc3ccc(CC)cc3s2)nn1 (configuration not stated) | 1.39 | 38.6 |  |
| CCc1ccc2nc(C(c3ccc(OC)c(OC)c3)n3cc(CCN4CCCCC4)nn3)sc2c1 (configuration not stated) | 0.631 | 47.5 | inhibition [1]: Dose-dependent effect; Activity [3]: Dose-dependent effect; inhibition [4]: Active; inhibition [5]: Active; inhibition [6]: Active; inhibition [7]: Active; inhibition [8]: Active; inhibition [9]: Active; inhibition [10]: Active; inhibition [11]: Active; inhibition [12]: > 40%; inhibition [13]: > 40%; inhibition [14]: > 40%; inhibition [15]: Dose-dependent effect; Activity [16]: Non-Toxic; Papp A→B at 10 µM [17]: 11 ×10⁻⁶ cm/s; remaining at 0.5 h, 10 µM [18]: 95%; remaining at 0.5 h, 1 µM [19]: 31% |
| CCc1ccc2nc(C(c3ccc(OC)c(OC)c3)n3cc(CCNC4CCCC4)nn3)sc2c1 (configuration not stated) | 1.02 | 19.4 |  |
| CN(C)CCc1cn(C(c2ccc(O)c(O)c2)C2Oc3ccc(/C=C/OS(=O)(=O)O)cc3O2)cn1 (configuration not stated) | 42.8 | > 100 |  |
| CCc1ccc2c(c1)OC(C(c1ccc(O)c(O)c1)n1cc(CCN(C)C)nn1)O2 (configuration not stated) | 28 | 95.9 |  |
| CCc1ccc2nc(C(c3ccc(OC)c(OC)c3)n3cc(CCN4CCCC4)nn3)sc2c1 (configuration not stated) | 2.84 | 70.3 |  |
| CCc1ccc2nc(C(c3ccc(O)c(O)c3)n3cc(CCN(C)C)nn3)sc2c1 (configuration not stated) | 3.04 | 37.3 |  |
| CCc1ccc2nc(C(c3ccc(OC)c(OC)c3)n3cc(CCN(C)C)nn3)sc2c1 (configuration not stated) | 8.27 | 93.5 |  |
| CCc1ccc2cc(C(c3ccc(O)c(O)c3)n3cc(CCN(C)C)nn3)oc2c1 (configuration not stated) | 6.1 | 22 |  |
| CCc1ccc2nc(C(c3ccc(OC)c(OC)c3)n3cc(CCN4CCOCC4)nn3)sc2c1 (configuration not stated) | 3.93 | > 100 |  |
